How the values were obtained:
[1] = molecular target: T1, Uridine phosphorylase 1 (Mus musculus, UniProt P52624); experiment: Inhibition of uridine phosphorylase (UrdPase) from murine liver.
Summary of the method: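 Murine liver UrdPase; uridine converted to uracil over 30 min at 37 °C, with enzyme set to give 10% conversion uninhibited. Stopped by 1 min at 100 °C. Uridine and uracil separated by TLC (chloroform:methanol:acetic acid 90:5:5).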

[2] = molecular target: Uridine phosphorylase 1 (Mus musculus) (UniProt P52624); experiment: The compound was tested for inhibition of uridine phosphorylase (UrdPase) from murine liver at 10 uM of concentration
Uridine phosphorylase 1 (Mus musculus), sequence (P52624 whole entry, looked up): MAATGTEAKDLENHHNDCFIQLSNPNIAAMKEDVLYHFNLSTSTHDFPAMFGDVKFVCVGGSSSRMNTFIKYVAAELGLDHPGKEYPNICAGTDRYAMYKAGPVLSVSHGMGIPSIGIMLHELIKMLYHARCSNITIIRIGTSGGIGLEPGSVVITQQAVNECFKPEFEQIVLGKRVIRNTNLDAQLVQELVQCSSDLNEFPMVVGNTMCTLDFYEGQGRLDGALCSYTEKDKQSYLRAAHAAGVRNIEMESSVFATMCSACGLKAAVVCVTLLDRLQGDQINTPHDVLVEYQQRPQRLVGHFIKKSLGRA

[3] = molecular target: Uridine phosphorylase 1 (Mus musculus) (UniProt P52624); experiment: The compound was tested for inhibition of uridine phosphorylase (UrdPase) from murine liver at 5 uM of concentration
[4] = molecular target: T1, Uridine phosphorylase 1; experiment: The compound was tested for inhibition of uridine phosphorylase (UrdPase) from murine liver Value refers to activity for apparent Ki value

T1 sequence (P52624 whole entry): as the sequence (P52624 whole entry, looked up) above

SMILES	IC50 [1] [µM]	also measured
COc1ccc(Cc2c[nH]c(=O)[nH]c2=O)cc1OC	129	
Oc1ncc(Cc2ccc(C(F)(F)F)cc2)c(O)n1		inhibition [2]: 16%
O=c1[nH]cc(Cc2ccc3c(c2)OCO3)c(=O)[nH]1	13.6	
CCCOc1cccc(Cc2cn(COCCO)c(=O)[nH]c2=O)c1	0.047	
Oc1ncc(Cc2cccc(OCc3ccccc3)c2)c(O)n1		inhibition [3]: 15%
COc1cccc(Cc2cn(COCCO)c(=O)[nH]c2=O)c1		Ki [4]: 1.86 µM

Now from value to molecule, other results behind:

IC50 [1] [µM]	SMILES	also measured
66.5	COc1ccc(Cc2cnc(O)nc2O)cc1	
13	O=c1[nH]cc(Cc2cccc(OCCCC(F)(F)F)c2)c(=O)[nH]1	
5.9	O=c1[nH]cc(Cc2ccc([N+](=O)[O-])cc2)c(=O)[nH]1	
